The subject of series [1] is Micrococcus luteus. Nature of the series: Antibacterial activity against Micrococcus luteus ATCC 21881 at 1 mg/mL after 24 hrs by agar diffusion method. The class given is functional. The note with it: ATCC 21881, 24 h, read-out: Diameter of inhibition zone. In short, it runs like this:
(§1)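 Agar disc diffusion: 5 mm sterile paper discs soaked in 1 mg/mL test solution in DMSO were placed on agar seeded with the organism, in triplicate, with a DMSO-only control. Bacterial plates were incubated at 37 °C for 24 h and fungal plates for 7 days. Read-out was the average inhibition-zone diameter in mm. Fungi were clinical isolates.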

The test system of series [2] is Staphylococcus aureus. Nature of the series: Antibacterial activity against Staphylococcus aureus ATCC 6538 at 1 mg/mL after 24 hrs by agar diffusion method. Type of series: functional. The note with it: ATCC 6538, 24 h, read-out: Diameter of inhibition zone. Summed up: as §1
Series [3] deals with Mus musculus. Nature of the series: Anticonvulsant activity in Wister albino mouse assessed as protection against maximal electroshock-induced seizures at 100 mg/kg, ip administered 30 mins before metrazole challenge measured after 30 mins. The class given is functional. The note with it: route intraperitoneal.
For a further series, the system named is Pichia kudriavzevii. Nature of the series: Antifungal activity against Candida krusei isolate after 72 hrs by twofold serial dilution method. The class given is functional, organism-based.
Series [4] deals with Bacillus subtilis. Nature of the series: Antibacterial activity against Bacillus subtilis NRRL B-14819 after 24 to 48 hrs by twofold serial dilution method. The class given is functional. Summed up: (§2)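 Broth microdilution in Müller–Hinton broth. DMSO stocks at 800 were diluted twofold from 400 down to 6.25. Wells received 10^6 CFU/mL bacterial suspension and were incubated at 36 °C for 24–48 h, with controls. MIC was read per well. Duplicate assays; run only for compounds giving inhibition zones ≥14 mm.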

Series [5] deals with Mus musculus. Nature of the series: Anticonvulsant activity in Wister albino mouse assessed as protection against subcutaneous metrazole-induced seizures at 100 mg/kg, ip administered 30 mins before metrazole challenge measured after 30 mins. The class given is functional. Conditions: route intraperitoneal. Summed up: (§3)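 Wistar albino mice, either sex, 25–30 g, 3 months old, in groups of six. Compounds in DMSO were given ip at 30, 100 or 300 mg/kg; vehicle-only controls. After 30 min, metrazole 100 mg/kg in DMSO was injected sc at the posterior midline. Protection meant absence of any clonic spasm lasting ≥5 s; scored as protected/tested.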

Series [6] concerns Mus musculus. The series can be described thus: Anticonvulsant activity in Wister albino mouse assessed as protection against subcutaneous metrazole-induced seizures at 30 mg/kg, ip administered 30 mins before metrazole challenge measured after 30 mins. Type of series: functional. Summed up:
as §3

The test system of series [7] is Escherichia coli. The series can be described thus: Antibacterial activity against Escherichia coli ATCC 25922 at 1 mg/mL after 24 hrs by agar diffusion method. Type of series: functional. The note with it: ATCC 25922, 24 h, read-out: Diameter of inhibition zone. Summed up: as §1
The test system of series [8] is Klebsiella pneumoniae. The series can be described thus: Antibacterial activity against Klebsiella pneumoniae isolate after 24 to 48 hrs by twofold serial dilution method. The class given is functional. In short, it runs like this:
as §2

The subject of series [9] is Mus musculus. Nature of the series: Anticonvulsant activity in Wister albino mouse assessed as protection against subcutaneous metrazole-induced seizures at 300 mg/kg, ip administered 30 mins before metrazole challenge measured after 30 mins. Type of series: functional. In short, it runs like this:
as §3

Series [10] has as its system Pseudomonas aeruginosa. Nature of the series: Antibacterial activity against Pseudomonas aeruginosa ATCC 27853 after 24 to 48 hrs by twofold serial dilution method. The class given is functional. In short, it runs like this: as §2
Series [11] has as its system Klebsiella pneumoniae. The series can be described thus: Antibacterial activity against Klebsiella pneumoniae isolate at 1 mg/mL after 24 hrs by agar diffusion method. Type of series: functional. The note with it: read-out: Diameter of inhibition zone. In short, it runs like this: as §1
Series [12] has as its system Micrococcus luteus. Nature of the series: Antibacterial activity against Micrococcus luteus ATCC 21881 after 24 to 48 hrs by twofold serial dilution method. Type of series: functional. In short, it runs like this:
as §2

In series [13] the test system is Escherichia coli. Nature of the series: Antibacterial activity against Escherichia coli ATCC 25922 after 24 to 48 hrs by twofold serial dilution method. The class given is functional. Summed up:
as §2

For a further series, the system named is Aspergillus niger. The series can be described thus: Antifungal activity against Aspergillus niger isolate after 72 hrs by twofold serial dilution method. Type of series: functional, organism-based.
Series [14] has as its system Candida albicans. The series can be described thus: Antifungal activity against Candida albicans isolate at 1 mg/mL after 7 days by twofold serial dilution method. The class given is functional. The note with it: 168 h, read-out: Diameter of inhibition zone.
In series [15] the test system is Aspergillus fumigatus. The series can be described thus: Antifungal activity against Aspergillus fumigatus isolate at 1 mg/mL after 7 days by agar diffusion method. Type of series: functional. Conditions: 168 h, read-out: Diameter of inhibition zone. In short, it runs like this: as §1
Series [16] deals with Staphylococcus aureus. Nature of the series: Antibacterial activity against Staphylococcus aureus ATCC 6538 after 24 to 48 hrs by twofold serial dilution method. The class given is functional. Summed up: as §2
In a further series the test system is Trichophyton rubrum. The series can be described thus: Antifungal activity against Trichophyton rubrum isolate after 72 hrs by twofold serial dilution method. The class given is functional, organism-based.
For series [17], the system named is Bacillus subtilis. The series can be described thus: Antibacterial activity against Bacillus subtilis NRRL B-14819 at 1 mg/mL after 24 hrs by agar diffusion method. The note with it: read-out: Diameter of inhibition zone. Type of series: functional. Summed up: as §1
Another series relates to Candida tropicalis. Nature of the series: Antifungal activity against Candida tropicalis isolate after 72 hrs by twofold serial dilution method. The class given is functional, organism-based.
The test system of series [18] is Pseudomonas aeruginosa. Nature of the series: Antibacterial activity against Pseudomonas aeruginosa ATCC 27853 at 1 mg/mL after 24 hrs by agar diffusion method. The class given is functional. The note with it: ATCC 27853, 24 h, read-out: Diameter of inhibition zone. Summed up: as §1
Series [19] relates to Candida albicans. Nature of the series: Antifungal activity against Candida albicans isolate after 72 hrs by twofold serial dilution method. Type of series: functional.
In series [20] the test system is Aspergillus fumigatus. Nature of the series: Antifungal activity against Aspergillus fumigatus isolate after 72 hrs by twofold serial dilution method. The class given is functional.
Series [21] relates to Mus musculus. The series can be described thus: Anticonvulsant activity in Wister albino mouse assessed as protection against maximal electroshock-induced seizures at 300 mg/kg, ip administered 30 mins before metrazole challenge measured after 30 mins. Type of series: functional. The note with it: route intraperitoneal.
In series [22] the test system is Mus musculus. Nature of the series: Toxicity in Wister albino mouse assessed as death following tonic extension at 100 mg/kg, ip. Type of series: organism-based. On the set-up: dose 100 mg/kg, route intraperitoneal. The note with it: in vivo. In short, it runs like this: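 Wistar albino mice of either sex (25–30 g, 3 months), six per group. Compound was dissolved in DMSO and given ip 30 min before the maximal electroshock test, with solvent-only controls. Corneas received 0.5% xylocaine; 6 Hz, 0.2-ms pulses were given for 3 s at 6–64 mA. Animals were observed 30 min after dosing, and deaths following tonic extension were recorded.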

In brackets after ≈: the same amount, converted by molar mass. Activity calls are given as the source filed them. No cut-off for these calls is given here.

For the molecule `O=C(COC(Cn1nnc(-c2ccccc2)n1)c1ccc(Cl)cc1)NNC(=S)Nc1ccccc1` (stereo not given), the zone of inhibition at 1000 µg/mL with Micrococcus luteus [1], in the series with Staphylococcus aureus [2], in the series with Escherichia coli [7], with Klebsiella pneumoniae [11], with Candida albicans [14] and in the series with Aspergillus fumigatus [15] was at least 14 mm in each case. The zone of inhibition at 1000 µg/mL with Bacillus subtilis [17] and with Pseudomonas aeruginosa [18] was at least 14 mm each time. Moreover, the Activity in the series with Mus musculus [3] was 67%; in the series with Mus musculus [5] it was 80%; with Mus musculus [6], 0%; in the series on Mus musculus [9], 0%. In addition, the result with Pichia kudriavzevii, in the series with Aspergillus niger, with Trichophyton rubrum and with Candida tropicalis was inactive. The MIC in the series on Bacillus subtilis [4] was 100 µg/mL (≈ 197 µM); in the series on Klebsiella pneumoniae [8], at least 200 µg/mL; against Pseudomonas aeruginosa [10], at least 200 µg/mL; in the series with Micrococcus luteus [12] it was at least 200 µg/mL; in the series with Escherichia coli [13], at least 200 µg/mL; against Staphylococcus aureus [16] it was 50 µg/mL (≈ 98.4 µM).
For `Sc1nnc(COC(Cn2nnnc2Cc2ccccc2)c2ccc(Cl)cc2)n1-c1ccccc1` (stereo not given), the zone of inhibition at 1000 µg/mL with Micrococcus luteus [1], in the series on Staphylococcus aureus [2], in the series with Escherichia coli [7], with Klebsiella pneumoniae [11], in the series on Candida albicans [14] and with Aspergillus fumigatus [15] was at least 14 mm in each case. Further, the zone of inhibition at 1000 µg/mL with Bacillus subtilis [17] and with Pseudomonas aeruginosa [18] was at least 14 mm in each case. The MIC with Candida albicans [19] is 50 µg/mL (≈ 99.2 µM); in the series with Bacillus subtilis [4], 100 µg/mL (≈ 198 µM); against Klebsiella pneumoniae [8], at least 200 µg/mL; against Pseudomonas aeruginosa [10], at least 200 µg/mL; against Micrococcus luteus [12] it was at least 200 µg/mL; in the series on Escherichia coli [13], 100 µg/mL (≈ 198 µM). The MIC with Staphylococcus aureus [16] was 50 µg/mL (≈ 99.2 µM); in the series with Aspergillus fumigatus [20], at least 200 µg/mL. Further, the Activity in the series on Mus musculus [3] is 33%; with Mus musculus [5], 0%. The outcome in the series on Pichia kudriavzevii, in the series on Aspergillus niger, in the series on Trichophyton rubrum and in the series on Candida tropicalis was inactive.
For the molecule `Clc1ccc(C2Cn3nnnc3Cc3ccccc32)cc1` (stereo not given), the zone of inhibition at 1000 µg/mL with Micrococcus luteus [1], with Staphylococcus aureus [2], with Escherichia coli [7], with Klebsiella pneumoniae [11], in the series with Candida albicans [14] and with Aspergillus fumigatus [15] was at least 14 mm each time. Further, the zone of inhibition at 1000 µg/mL with Bacillus subtilis [17] and in the series on Pseudomonas aeruginosa [18] was at least 14 mm each time. In addition, the MIC against Candida albicans [19] was at least 200 µg/mL; against Bacillus subtilis [4], at least 200 µg/mL; in the series with Klebsiella pneumoniae [8], at least 200 µg/mL; against Pseudomonas aeruginosa [10], at least 200 µg/mL; with Micrococcus luteus [12], at least 200 µg/mL; against Escherichia coli [13], 50 µg/mL (≈ 168 µM). Also, the MIC in the series with Staphylococcus aureus [16] is 50 µg/mL (≈ 168 µM); against Aspergillus fumigatus [20] it was 25 µg/mL (≈ 84.2 µM). Besides, the Activity in the series with Mus musculus [3] was 33%; in the series with Mus musculus [5], 0%. The result in the series with Pichia kudriavzevii, in the series on Aspergillus niger, with Trichophyton rubrum and in the series on Candida tropicalis was inactive.
In the case of `Cc1cc(C)n(C(=O)COC(Cn2nnnc2Cc2ccccc2)c2ccc(Cl)cc2)n1` (stereo not given), the zone of inhibition at 1000 µg/mL with Micrococcus luteus [1], with Staphylococcus aureus [2], in the series on Escherichia coli [7], with Klebsiella pneumoniae [11], with Candida albicans [14] and in the series on Aspergillus fumigatus [15] was at least 14 mm each time. Moreover, the zone of inhibition at 1000 µg/mL with Bacillus subtilis [17] and in the series with Pseudomonas aeruginosa [18] was at least 14 mm throughout. Also, the MIC was 100 µg/mL (≈ 222 µM) with Candida albicans [19]; 50 µg/mL (≈ 111 µM) with Bacillus subtilis [4]; at least 200 µg/mL against Klebsiella pneumoniae [8]; at least 200 µg/mL against Pseudomonas aeruginosa [10]; 50 µg/mL (≈ 111 µM) in the series with Micrococcus luteus [12]; 100 µg/mL (≈ 222 µM) in the series with Escherichia coli [13]. The figures for the MIC against Staphylococcus aureus [16] and in the series with Aspergillus fumigatus [20] were 25 µg/mL (≈ 55.4 µM) and at least 200 µg/mL, respectively. Moreover, the Activity in the series on Mus musculus [3] and with Mus musculus [5] was 0% each time. Besides, the outcome with Pichia kudriavzevii, in the series on Aspergillus niger, with Trichophyton rubrum and in the series with Candida tropicalis was inactive.
`OC(Cn1nnnc1Cc1ccccc1)c1ccc(Cl)cc1` (stereo not given): the Activity is 67% in the series with Mus musculus [3], 100% in the series with Mus musculus [5], 0% in the series with Mus musculus [6] and 50% with Mus musculus [9].
In the case of `O=C(Cn1nnnc1Cc1ccccc1)c1ccc(Cl)cc1`, the Activity in the series on Mus musculus [3] is 50%; in the series on Mus musculus [5], 50%; with Mus musculus [6], 0%; with Mus musculus [9], 0%; with Mus musculus [21], 0%.
Regarding `O=C(Cn1nnc(-c2ccccc2)n1)c1ccc(Cl)cc1`, the Activity is reported as 0% in the series on Mus musculus [3], 0% in the series with Mus musculus [5] and “Toxic” with Mus musculus [22].

(Values after ChEMBL document CHEMBL1152796, “Azole antimicrobial pharmacophore-based tetrazoles: synthesis and biological evaluation as potential antimicrobial and anticonvulsant agents” (Bioorg Med Chem, 2009).)
